Data set [1] in a line: folding enthalpy; higher = less favourable; fluorescence melt of hairpins on a sequencing array, two-state fit. The note with it: sodium 0.088 M. The method in brief:
(§1)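 With Cy3 and quencher oligos annealed, library hairpins on a sequenced MiSeq flow cell were imaged for Cy3 fluorescence in 50 mM Na-HEPES pH 8.0, 25 mM NaCl, in 2.5 °C steps up to 60 °C. Melting temperature and folding enthalpy were derived from bootstrapped two-state fits of signals normalised to pre-quench Cy3 and to control constructs. Four replicates were combined by inverse variance, with fitted temperatures raised by 9.35 °C to match UV melts.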

A short description of data set [2]: melting temperature; fluorescence melt of hairpins on a sequencing array, two-state fit, raised by 9.35 °C to match UV melts. The note with it: sodium 0.088 M. The method in brief:
as §1

GTTGTAGCGAAAGCTAAC (((..(((....)))))): the folding enthalpy in data set [1] is -23 kcal/mol. Moreover, the Tm in data set [2] is 48.1 °C.

As for GGTGCAGAAATGCACC ((((((....)))))), the folding enthalpy in data set [1] was -25.9 kcal/mol. Further, the Tm in data set [2] is 68 °C.

Regarding GACCGGCCGAAAGGCGTC (((..(((....)))))), the folding enthalpy in data set [1] is -12.5 kcal/mol. The Tm in data set [2] was 38.4 °C.

For GGCTTATCGAAAGATGCC (((..(((....)))))), in data set [1], the folding enthalpy is -24.1 kcal/mol. For the same sequence, in data set [2], the Tm was found to be 39.8 °C.

With GATCTTGTTCAAGATC ((((((....)))))), in data set [1], the folding enthalpy is -43.4 kcal/mol. Further, the Tm in data set [2] amounted to 49.1 °C.

For GATCCCACCTGGGATC ((((((....)))))), the folding enthalpy in data set [1] was -35.6 kcal/mol. The Tm in data set [2] turned out to be 60.1 °C.

For the sequence GCGCCCGGAAACGAGCGC ((((.((....)).)))), the folding enthalpy in data set [1] was -38.9 kcal/mol. Moreover, the Tm in data set [2] was 60 °C.

As for GCACTGCGAAAGCCATGC (((..((....))..))), in data set [1], the folding enthalpy is -14.7 kcal/mol. In data set [2], the Tm was 38.1 °C.

As to GTTGGCGAAAGCCAAAAC ((((((....)))..))), in data set [1], the folding enthalpy was -10.5 kcal/mol. For the same sequence, in data set [2], the Tm was determined as 41.5 °C.

Consider GACTGAGGAAACTTGGTC (((..((....))..))), for which the folding enthalpy in data set [1] is -15.7 kcal/mol. For the same sequence, the Tm in data set [2] was determined as 32.7 °C.

With GTTTGCGAAAGCACGAAC ((((((....)))..))), in data set [1], the folding enthalpy is -9.85 kcal/mol. For the same sequence, the Tm in data set [2] was 27.1 °C.

As to GAGTTGCGAAAGCACCTC (((.(((....))).))), the folding enthalpy in data set [1] is -26.3 kcal/mol. The Tm in data set [2] was 47 °C.

With GGCTATGGAAACATGGTC (.(.(((....))).).), the folding enthalpy in data set [1] is -23.9 kcal/mol. For the same sequence, the Tm in data set [2] is 35.7 °C.

On to GTGTATGCGAAAGCACAC (((..(((....)))))), for which the folding enthalpy in data set [1] was -22.1 kcal/mol. Moreover, in data set [2], the Tm is 45.4 °C.

For GGGGGCGAAAGCCGGCCC ((((((....)))..))), the folding enthalpy in data set [1] is -14.3 kcal/mol. In addition, the Tm in data set [2] amounted to 48 °C.

With GAGTGTGGAAACGCACTC (((((.(....).))))), in data set [1], the folding enthalpy was -42.1 kcal/mol. The Tm in data set [2] was determined as 52.8 °C.

Consider GATCTTAGTGAAGATC ((((((....)))))), for which the folding enthalpy in data set [1] was -27.1 kcal/mol. Besides, the Tm in data set [2] amounted to 43.1 °C.

Take GAATCAGGAAACTGATTC (((((((....))))))): in data set [1], the folding enthalpy was -42.6 kcal/mol. The Tm in data set [2] worked out at 55.8 °C.

Turning to GTGACCCGAAAGGGCAC (((.(((....)))))), the folding enthalpy in data set [1] was -22.9 kcal/mol. Also, the Tm in data set [2] came to 62.4 °C.

Consider GCGATGACGAAAGTCCGC (((..(((....)))))), for which the folding enthalpy in data set [1] is -20 kcal/mol. Further, in data set [2], the Tm was found to be 52 °C.

Consider GGCGTTACGAAAGTAGCC (((..(((....)))))), for which the folding enthalpy in data set [1] was -39.7 kcal/mol. Moreover, the Tm in data set [2] is 55 °C.

For the sequence GTTCTCGAAAGAGGGAAC ((((((....)))..))), the folding enthalpy in data set [1] was -17.6 kcal/mol. In addition, the Tm in data set [2] stood at 31.4 °C.

Consider GTTTAGGGAAACCTAGAC ((.((((....)))).)), for which the folding enthalpy in data set [1] is -27.4 kcal/mol. For the same sequence, the Tm in data set [2] came out at 33 °C.

As to GATCATTAACATGATC ((((((....)))))), the folding enthalpy in data set [1] was -28.6 kcal/mol. The Tm in data set [2] is 44.7 °C.

For GTACTACGAAAGTACTAC (((.(((....))).))), the folding enthalpy in data set [1] is -17.8 kcal/mol. In data set [2], the Tm is 38.6 °C.

For the sequence GAGACCGAAAGGTCCTC ((((((....))).))), the folding enthalpy in data set [1] is -10.4 kcal/mol. Moreover, in data set [2], the Tm came out at 53.6 °C.

Consider GTACCGGGAAACCAGTAC ((((.((....)).)))), for which the folding enthalpy in data set [1] is -23.5 kcal/mol. In addition, in data set [2], the Tm was 38.4 °C.

Regarding GAGCACGAAAGTGAGCTC ((((((....)))..))), the folding enthalpy in data set [1] was -25.4 kcal/mol. The Tm in data set [2] turned out to be 49.6 °C.

GATTAGCGAAAGCTCATC (((.(((....))).))): the folding enthalpy in data set [1] was -19.1 kcal/mol. For the same sequence, the Tm in data set [2] was found to be 38.7 °C.

In the case of GTACAAGGAAACTTGTAC (((((((....))))))), the folding enthalpy in data set [1] is -38.9 kcal/mol. Besides, the Tm in data set [2] was determined as 53.2 °C.

Consider GAAGACGAAAGTCTTTC ((((((....))).))), for which, in data set [1], the folding enthalpy is -13.1 kcal/mol. In data set [2], the Tm was determined as 48.1 °C.

As for GGACGCCGAAAGGCATCC (((.(((....))).))), the folding enthalpy in data set [1] was -22.6 kcal/mol. Moreover, in data set [2], the Tm came to 52.6 °C.

For GATCTCGAAGGAGATC ((((((....)))))), the folding enthalpy in data set [1] is -32.9 kcal/mol. Besides, the Tm in data set [2] came to 55.1 °C.

Turning to GTGTCCGAAAGGAGCCAC ((((((....)))..))), the folding enthalpy in data set [1] was -14.5 kcal/mol. The Tm in data set [2] is 33.5 °C.

As for GCGAGTGGAAACACTTGC ((.((((....)))).)), the folding enthalpy in data set [1] was -39.2 kcal/mol. Also, the Tm in data set [2] was found to be 53.6 °C.

In the case of GCTGCCGAAAGGCGCAGC ((((((....)))..))), the folding enthalpy in data set [1] was -13.6 kcal/mol. In addition, in data set [2], the Tm was 51.3 °C.

Source of the values: the array DNA melting data of Ke et al. (doi:10.1101/2024.01.08.574731).
